One data set concerns HeLa. As to the kind of experiment: Antiproliferative activity against human HeLa cells after 72 hrs by MTT assay. Type of data set: functional, cell-based. The method in brief: (§1)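 Cells kept in high-glucose DMEM with L-glutamine, 10% FBS, penicillin/streptomycin, at 37 °C and 5% CO2. Seeded in 96-well plates and preincubated 48 h. Compounds added at preset concentrations (6 wells each; erlotinib as positive reference) for 72 h. MTT in PBS (2.5 mg/mL) added for 4 h, formazan dissolved in DMSO, A570 read. IC50 is the concentration leaving 50% of cells surviving. Mean ± SD of three independent experiments in triplicate.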
(Formazan colour is commonly taken as a measure of viable cells.)

Another data set concerns HepG2. As to the kind of experiment: Antiproliferative activity against human HepG2 cells after 72 hrs by MTT assay. It counts as functional, cell-based. The following applies: HepG2, 72 h. The method in brief: as §1
A short description of data set [1]: Cytotoxicity against human 293T cells after 72 hrs by MTT assay. It counts as cell-based. As to conditions: HEK-293T cells.
Another data set relates to MCF7. As to the kind of experiment: Antiproliferative activity against human MCF7 cells after 72 hrs by MTT assay. It counts as functional, cell-based. The following applies: MCF7, 72 h. Summed up: as §1
Another data set relates to MGC-803. As to the kind of experiment: Antiproliferative activity against human MGC803 cells after 72 hrs by MTT assay. Type of data set: functional, cell-based. The following applies: MGC-803, 72 h. The method in brief:
as §1

In brackets after ≈: the same amount, converted by molar mass. Where only a bound is given, the exact number is not on record here.

With `COc1ccc(C(=O)O/N=C(/Cn2cc([N+](=O)[O-])nc2C)c2ccc(Br)cc2)cc1`, the IC50 (usually the concentration needed to halve the response being measured) with HeLa is 6.54 µg/mL (≈ 13.8 µM); with HepG2, 1.25 µg/mL (≈ 2.64 µM); in the data set with MCF7, 3.15 µg/mL (≈ 6.66 µM); with MGC-803 it was 0.34 µg/mL (≈ 0.718 µM). In addition, the cytotoxic concentration (CC50) (in general, the concentration giving 50% cytotoxicity) at 72 h in data set [1] was determined as 1600 µg/mL (≈ 3380 µM).
The like results for `Cc1nc([N+](=O)[O-])cn1C/C(=N/OC(=O)c1cccnc1Cl)c1ccc(Br)cc1` were, in that order, 1.28 µg/mL (≈ 2.67 µM), 0.76 µg/mL (≈ 1.59 µM), 0.76 µg/mL (≈ 1.59 µM), 0.73 µg/mL (≈ 1.52 µM) and 12000 µg/mL (≈ 25100 µM).
For the molecule `Cc1nc([N+](=O)[O-])cn1C/C(=N\O)c1ccc(Br)cc1`, the IC50 is greater than 20 µg/mL in the data set on HeLa, 17.4 µg/mL (≈ 51.3 µM) with HepG2, greater than 20 µg/mL in the data set on MCF7 and greater than 20 µg/mL in the data set on MGC-803.
In the case of `Cc1nc([N+](=O)[O-])cn1C/C(=N/OC(=O)c1ccc(Cl)cc1)c1ccc(Br)cc1`, the IC50 in the data set with HeLa was determined as 8.79 µg/mL (≈ 18.4 µM); in the data set with HepG2, 1.34 µg/mL (≈ 2.81 µM); in the data set with MCF7, 2.79 µg/mL (≈ 5.84 µM); with MGC-803, 0.45 µg/mL (≈ 0.942 µM). The same molecule displayed a CC50 at 72 h in data set [1] of 230 µg/mL (≈ 481 µM).
The like results for `Cc1nc([N+](=O)[O-])cn1C/C(=N/OC(=O)c1ccc(F)cc1)c1ccc(Br)cc1` were, in that order, 7.24 µg/mL (≈ 15.7 µM), 1.22 µg/mL (≈ 2.65 µM), 2.12 µg/mL (≈ 4.6 µM), 1.24 µg/mL (≈ 2.69 µM) and 23000 µg/mL (≈ 49900 µM).
The like results for `Cc1ccc(C(=O)O/N=C(/Cn2cc([N+](=O)[O-])nc2C)c2ccc(Br)cc2)cc1` were, in that order, 0.96 µg/mL (≈ 2.1 µM), 0.96 µg/mL (≈ 2.1 µM), 1.54 µg/mL (≈ 3.37 µM), 0.81 µg/mL (≈ 1.77 µM) and 270 µg/mL (≈ 590 µM).
Turning to `COc1ccccc1C(=O)O/N=C(/Cn1cc([N+](=O)[O-])nc1C)c1ccc(Br)cc1`, the IC50 is greater than 20 µg/mL in the data set on HeLa, greater than 20 µg/mL in the data set on HepG2, 3.13 µg/mL (≈ 6.61 µM) in the data set on MCF7 and 3.53 µg/mL (≈ 7.46 µM) in the data set with MGC-803. Moreover, the CC50 at 72 h in data set [1] came to 500 µg/mL (≈ 1060 µM).
With `Cc1nc([N+](=O)[O-])cn1C/C(=N/OC(=O)c1ccccc1Cl)c1ccc(Br)cc1`, the concentration for half-maximal inhibition (IC50) with HeLa is 8.53 µg/mL (≈ 17.9 µM); in the data set with HepG2, 1.33 µg/mL (≈ 2.78 µM); in the data set with MCF7 it was 1.27 µg/mL (≈ 2.66 µM); in the data set with MGC-803, 0.16 µg/mL (≈ 0.335 µM). This molecule also yielded a CC50 at 72 h in data set [1] of 530 µg/mL (≈ 1110 µM).
The like results for `Cc1nc([N+](=O)[O-])cn1C/C(=N/OC(=O)c1ccc(Cl)nc1)c1ccc(Br)cc1` were, in that order, 0.96 µg/mL (≈ 2.01 µM), 0.71 µg/mL (≈ 1.48 µM), 0.79 µg/mL (≈ 1.65 µM), 0.82 µg/mL (≈ 1.71 µM) and 250 µg/mL (≈ 522 µM).
As for `O=c1[nH]cc(F)c(=O)[nH]1` [FLUOROURACIL], the IC50 in the data set with HeLa is 3.82 µg/mL (≈ 29.4 µM); in the data set with HepG2 it was 2.24 µg/mL (≈ 17.2 µM); with MCF7, 2.19 µg/mL (≈ 16.8 µM); in the data set with MGC-803, 1.8 µg/mL (≈ 13.8 µM).
As for `Cc1nc([N+](=O)[O-])cn1C/C(=N/OC(=O)c1ccc([N+](=O)[O-])cc1)c1ccc(Br)cc1`, the IC50 with HeLa was determined as 12.4 µg/mL (≈ 25.4 µM); in the data set on HepG2, 1.43 µg/mL (≈ 2.93 µM); with MCF7 it was 0.86 µg/mL (≈ 1.76 µM); in the data set on MGC-803, 0.37 µg/mL (≈ 0.758 µM). In data set [1], the cytotoxic concentration (CC50) at 72 h stood at 160 µg/mL (≈ 328 µM).
The corresponding values for `Cc1nc([N+](=O)[O-])cn1C/C(=N/OC(=O)c1ccc(Br)cc1)c1ccc(Br)cc1` are 5.67 µg/mL (≈ 10.9 µM), 2.56 µg/mL (≈ 4.9 µM), 2.56 µg/mL (≈ 4.9 µM), 1.48 µg/mL (≈ 2.83 µM) and 330 µg/mL (≈ 632 µM).
Consider `Cc1nc([N+](=O)[O-])cn1C/C(=N/OC(=O)c1ccncc1)c1ccc(Br)cc1`, for which the IC50 in the data set with HeLa was determined as 1.63 µg/mL (≈ 3.67 µM); in the data set with HepG2, 0.81 µg/mL (≈ 1.82 µM); in the data set with MCF7 it was 0.87 µg/mL (≈ 1.96 µM); in the data set on MGC-803, 0.02 µg/mL (≈ 0.045 µM). Further, half-maximal cytotoxicity in data set [1] (CC50 at 72 h) was put at 80 µg/mL (≈ 180 µM).
